Laboratory results from ChEMBL document CHEMBL2346608, “New annelated thieno[2,3-e][1,2,3]triazolo[1,5-a]pyrimidines, with potent anticancer activity, designed through VLAK protocol” (2013).

Experiments:
Format in all cases: functional
OVCAR-5 = assay: Antiproliferative activity against human OVCAR5 cells after 48 hrs by sulforhodamine B assay; conditions: OVCAR-5, 48 h
Outline: (§1)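 Cells grown in RPMI 1640 with 5% FBS and 2 mM L-glutamine, plated at 5000–40,000 cells/well and preincubated 24 h at 37 °C, 5% CO2. Five drug concentrations (10-fold or ½-log dilutions from DMSO stocks) applied for 48 h. TCA-fixed (final 10% adherent, 16% suspension), SRB-stained, A515 read. Growth versus time-zero and control wells gave GI50, TGI, LC50.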

HT-29 = assay: Antiproliferative activity against human HT-29 cells after 48 hrs by sulforhodamine B assay; conditions: HT-29, 48 h; outline: as §1
M14 = assay: Antiproliferative activity against human M14 cells after 48 hrs by sulforhodamine B assay; conditions: M14, 48 h; outline: as §1
[1] = Antiproliferative activity against human EKVX cells after 48 hrs by sulforhodamine B assay; outline: as §1
MCF7 = assay: Antiproliferative activity against human MCF7 cells after 48 hrs by sulforhodamine B assay; conditions: MCF7, 48 h; outline: as §1
KM12 = assay: Antiproliferative activity against human KM12 cells after 48 hrs by sulforhodamine B assay; conditions: KM12, 48 h; outline: as §1
OVCAR-3 = assay: Antiproliferative activity against human OVCAR3 cells after 48 hrs by sulforhodamine B assay; conditions: OVCAR-3, 48 h; outline: as §1
SN12C = assay: Antiproliferative activity against human SN12C cells after 48 hrs by sulforhodamine B assay; outline: as §1
OVCAR-4 = assay: Antiproliferative activity against human OVCAR4 cells after 48 hrs by sulforhodamine B assay; conditions: OVCAR-4, 48 h; outline: as §1
ACHN = assay: Antiproliferative activity against human ACHN cells after 48 hrs by sulforhodamine B assay; outline: as §1
TK-10 = assay: Antiproliferative activity against human TK10 cells after 48 hrs by sulforhodamine B assay; conditions: TK-10, 48 h
Outline: (§2)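 Cells in RPMI 1640 with 5% FBS and 2 mM L-glutamine were seeded at 5000–40,000/well according to doubling time and preincubated 24 h at 37 °C in 5% CO2. Time-zero plates were TCA-fixed when drug was added. Five 10-fold or ½-log dilutions from DMSO stocks were added for 48 h. After SRB staining, A515 was read and GI50 derived from [(Ti−Tz)/(C−Tz)]×100 = 50.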

LOX IMVI = assay: Antiproliferative activity against human LOXIMVI cells after 48 hrs by sulforhodamine B assay; outline: as §1
SK-MEL-28 = assay: Antiproliferative activity against human SK-MEL-28 cells after 48 hrs by sulforhodamine B assay; conditions: SK-MEL-28, 48 h; outline: as §1
OVCAR-8 = assay: Antiproliferative activity against human OVCAR8 cells after 48 hrs by sulforhodamine B assay; conditions: OVCAR-8, 48 h; outline: as §1
SF-268 = assay: Antiproliferative activity against human SF268 cells after 48 hrs by sulforhodamine B assay; conditions: SF-268, 48 h; outline: as §1
DU-145 = assay: Antiproliferative activity against human DU145 cells after 48 hrs by sulforhodamine B assay; conditions: DU-145, 48 h; outline: as §1
HCT-15 = assay: Antiproliferative activity against human HCT15 cells after 48 hrs by sulforhodamine B assay; conditions: HCT-15, 48 h; outline: as §1
SF-539 = assay: Antiproliferative activity against human SF539 cells after 48 hrs by sulforhodamine B assay; conditions: SF-539, 48 h; outline: as §1
A549 = assay: Antiproliferative activity against human A549 cells after 48 hrs by sulforhodamine B assay; conditions: A549, 48 h; outline: as §1
[2] = Antiproliferative activity against human Hs 578T cells after 48 hrs by sulforhodamine B assay; outline: as §1
786-0 = assay: Antiproliferative activity against human 786-0 cells after 48 hrs by sulforhodamine B assay; conditions: 786-0, 48 h; outline: as §1
HOP-62 = assay: Antiproliferative activity against human HOP62 cells after 48 hrs by sulforhodamine B assay; conditions: HOP-62, 48 h; outline: as §1
MDA-MB-468 = assay: Antiproliferative activity against human MDA-MB-468 cells after 48 hrs by sulforhodamine B assay; conditions: MDA-MB-468, 48 h; outline: as §1
NCI-H226 = assay: Antiproliferative activity against human NCI-H226 cells after 48 hrs by sulforhodamine B assay; conditions: NCI-H226, 48 h; outline: as §1
MDA-MB-435 = assay: Antiproliferative activity against human MDA-MB-435 cells after 48 hrs by sulforhodamine B assay; conditions: MDA-MB-435, 48 h; outline: as §1
HL-60 = assay: Antiproliferative activity against human HL60 (TB) cells after 48 hrs by sulforhodamine B assay; conditions: HL-60, 48 h
Outline: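 NCI 60-cell panel protocol: cells in RPMI 1640 with 5% FBS and 2 mM L-glutamine, plated 24 h at 37 °C/5% CO2 before dosing. Compounds dissolved in DMSO and tested at five concentrations (10-fold or ½ log serial dilutions) for 48 h. Suspension cells fixed with 80% TCA (final 16%), SRB stained, absorbance at 515 nm. GI50 derived from time-zero-corrected growth.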

U-251 = assay: Antiproliferative activity against human U251 cells after 48 hrs by sulforhodamine B assay; conditions: U-251, 48 h; outline: as §2
[3] = read-out: pLC50 (the source's name) (converted)

Which results are given for `O=C(CCCn1c(=O)c2sc3ccccc3c2n2nnc(-c3ccccc3)c12)NCCc1c[nH]cn1`?
GI50 (OVCAR-5): 1.2 µM; TGI (OVCAR-5; read-out: pTGI (converted)): 2.75 µM; GI50 (HT-29): 1.35 µM; LC50 (HT-29): 7.41 µM; TGI (HT-29; read-out: pTGI (converted)): 3.16 µM; GI50 (M14): 1.7 µM; TGI (M14; read-out: pTGI (converted)): 3.8 µM; GI50 [1]: 2.69 µM; LC50 [1]: > 100 µM; TGI ([1]; read-out: pTGI (converted)): 8.71 µM; GI50 (MCF7): 1.45 µM; LC50 (MCF7): 6.46 µM; TGI (MCF7; read-out: pTGI (converted)): 3.09 µM; GI50 (KM12): 1.15 µM; TGI (KM12; read-out: pTGI (converted)): 2.82 µM; GI50 (OVCAR-3): 1.51 µM; LC50 (OVCAR-3): 6.61 µM; TGI (OVCAR-3; read-out: pTGI (converted)): 3.16 µM; GI50 (SN12C): 0.269 µM; LC50 (SN12C): 5.13 µM; TGI (SN12C; read-out: pTGI (converted)): 1.86 µM; GI50 (OVCAR-4): 1.74 µM; TGI (OVCAR-4; read-out: pTGI (converted)): 3.8 µM; GI50 (ACHN): 1.66 µM; LC50 (50% lethal concentration) (ACHN): 5.5 µM; TGI (ACHN; read-out: pTGI (converted)): 3.02 µM; GI50 (TK-10): 2.14 µM; TGI (TK-10; read-out: pTGI (converted)): 3.98 µM; GI50 (LOX IMVI): 1.58 µM; CC50 (LOX IMVI; [3]): 5.37 µM; TGI (LOX IMVI; read-out: pTGI (converted)): 2.95 µM; GI50 (SK-MEL-28): 1.74 µM; LC50 (SK-MEL-28): 5.89 µM; TGI (SK-MEL-28; read-out: pTGI (converted)): 3.24 µM; GI50 (OVCAR-8): 0.324 µM; LC50 (OVCAR-8): > 100 µM; TGI (OVCAR-8; read-out: pTGI (converted)): 2.82 µM; GI50 (SF-268): 1.78 µM; LC50 (SF-268): 7.76 µM; TGI (SF-268; read-out: pTGI (converted)): 3.72 µM; GI50 (DU-145): 1.55 µM; LC50 (DU-145): 5.75 µM; TGI (DU-145; read-out: pTGI (converted)): 2.95 µM; GI50 (HCT-15): 1.26 µM; LC50 (HCT-15): 5.01 µM; TGI (HCT-15; read-out: pTGI (converted)): 2.51 µM; GI50 (SF-539): 0.661 µM; LC50 (SF-539): 5.75 µM; TGI (SF-539; read-out: pTGI (converted)): 2.19 µM; GI50 (A549): 2.09 µM; TGI (A549; read-out: pTGI (converted)): 4.57 µM; GI50 [2]: 1.74 µM; TGI ([2]; read-out: pTGI (converted)): 4.07 µM; GI50 (786-0): 1.58 µM; TGI (786-0; read-out: pTGI (converted)): 3.55 µM; GI50 (HOP-62): 2.29 µM; LC50 (HOP-62): > 100 µM; TGI (HOP-62; read-out: pTGI (converted)): 5.25 µM; GI50 (MDA-MB-468): 1.7 µM; LC50 (MDA-MB-468): 7.94 µM; TGI (MDA-MB-468; read-out: pTGI (converted)): 3.72 µM; GI50 (NCI-H226): 18.6 µM; LC50 (NCI-H226): 75.9 µM; TGI (NCI-H226; read-out: pTGI (converted)): 38 µM; GI50 (MDA-MB-435): 1.48 µM; LC50 (MDA-MB-435): 6.31 µM; TGI (MDA-MB-435; read-out: pTGI (converted)): 3.09 µM; GI50 (HL-60): 1.41 µM; CC50 (HL-60; [3]): > 100 µM; TGI (HL-60; read-out: pTGI (converted)): 6.31 µM; GI50 (U-251): 1.05 µM; LC50 (U-251): 4.68 µM; TGI (U-251; read-out: pTGI (converted)): 2.24 µM
